# Test results from ChEMBL document CHEMBL4354820, “Optimizing Targeted Inhibitors of P-Glycoprotein Using Computational and Structure-Guided Approaches” (J Med Chem, 2019).
# Experiments:
# [1] = biological target: T1, ATP-dependent translocase ABCB1 (Homo sapiens, UniProt P08183); assay: Inhibition of P-gp overexpressed in human DU145-TxR cells assessed as increase in cellular accumulation of calcein AM at 2 uM pretreated followed by calcein AM addition by fluorescence imaging analysis; format: cell-based
# Summary of the method: (§1)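 Confluent DU145TXR monolayers in phenol red-free RPMI 1640 given 2 μM inhibitor (DMSO vehicle) and 1 μg mL−1 calcein AM, either added together or after a 6 h inhibitor-only preincubation at 37 °C. Calcein fluorescence (ex 485 / em 535 nm) read over 60 min at 20 min intervals. Six replicates, at least two independent experiments.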
# [2] = biological target: T1, ATP-dependent translocase ABCB1; assay: Reversal of P-gp mediated multidrug resistance in human DU145-TxR cells overexpressing P-gp assessed as potentiation of paclitaxel-induced cytotoxicity by measuring fold reduction paclitaxel IC50 at 7 uM after 48 hrs by MTT assay relative to paclitaxel alone; format: cell-based
# Summary of the method: (§2)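 DU145TXR cells seeded at 3000 per well, 24 h later treated 48 h with paclitaxel alone or with 3, 5, 7 or 10 μM inhibitor in complete medium (DMSO vehicle). MTT 4 h, formazan dissolved in DMSO, A570 read, background subtracted, viability relative to DMSO. IC50 by four-parameter nonlinear fit; eight replicates, at least two experiments. Fold values compare paclitaxel alone or with parent inhibitor.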
# [3] = biological target: T1, ATP-dependent translocase ABCB1; assay: Reversal of P-gp mediated multidrug resistance in human DU145-TxR cells overexpressing P-gp assessed as potentiation of paclitaxel-induced cytotoxicity by measuring fold reduction paclitaxel IC50 at 5 uM after 48 hrs by MTT assay relative to paclitaxel alone; format: cell-based; summary of the method: as §2
# [4] = biological target: T1, ATP-dependent translocase ABCB1; assay: Reversal of P-gp mediated multidrug resistance in human DU145-TxR cells overexpressing P-gp assessed as potentiation of paclitaxel-induced cytotoxicity by measuring fold reduction paclitaxel IC50 at 3 uM after 48 hrs by MTT assay relative to paclitaxel alone; format: cell-based; summary of the method: as §2
# [5] = biological target: T1, ATP-dependent translocase ABCB1; assay: Reversal of P-gp mediated multidrug resistance in human DU145-TxR cells overexpressing P-gp assessed as potentiation of paclitaxel-induced cytotoxicity by measuring fold reduction paclitaxel IC50 at 3 uM after 48 hrs by MTT assay relative to parent compound; format: cell-based; summary of the method: as §2
# [6] = biological target: T1, ATP-dependent translocase ABCB1; assay: Reversal of P-gp mediated multidrug resistance in human DU145-TxR cells overexpressing P-gp assessed as potentiation of paclitaxel-induced cytotoxicity by measuring fold reduction paclitaxel IC50 at 10 uM after 48 hrs by MTT assay relative to paclitaxel alone; format: cell-based; summary of the method: as §2
# [7] = biological target: T1, ATP-dependent translocase ABCB1; assay: Reversal of P-gp mediated multidrug resistance in human DU145-TxR cells overexpressing P-gp assessed as potentiation of paclitaxel-induced cytotoxicity by measuring fold reduction paclitaxel IC50 at 5 uM after 48 hrs by MTT assay relative to parent compound; format: cell-based; summary of the method: as §2
# [8] = biological target: T1, ATP-dependent translocase ABCB1; assay: Reversal of P-gp mediated multidrug resistance in human DU145-TxR cells overexpressing P-gp assessed as potentiation of paclitaxel-induced cytotoxicity by measuring fold reduction paclitaxel IC50 at 7 uM after 48 hrs by MTT assay relative to parent compound; format: cell-based; summary of the method: as §2
# [9] = biological target: T1, ATP-dependent translocase ABCB1; assay: Reversal of P-gp mediated multidrug resistance in human DU145-TxR cells overexpressing P-gp assessed as potentiation of paclitaxel-induced cytotoxicity by measuring fold reduction paclitaxel IC50 at 10 uM after 48 hrs by MTT assay relative to parent compound; format: cell-based; summary of the method: as §2
# [10] = biological target: T1, ATP-dependent translocase ABCB1; assay: Inhibition of P-gp overexpressed in human DU145-TxR cells assessed as increase in cellular accumulation of calcein AM at 2 uM preincubated for 6 hrs followed by calcein AM addition by fluorescence imaging analysis; format: cell-based; summary of the method: as §1
# [11] = biological target: T2, P-glycoprotein (ABCB1, mouse MDR3) ATPase (Mus musculus, UniProt P21447); assay: Inhibition of verampil-stimulated ATPase hydrolysis in recombinant mouse MDR3 expressed in Pichia pastoris measured after 30 mins in presence of NADH by coupled enzyme assay (reference value: 100 +/- 8 %); set-up: scale not given: the % may be the effect or the level left; settings: recombinant mouse MDR3 (P-gp) expressed in Pichia pastoris
# [12] = biological target: T2, P-glycoprotein (ABCB1, mouse MDR3) ATPase; assay: Effect on basal ATPase hydrolysis of recombinant mouse MDR3 expressed in Pichia pastoris measured after 30 mins in presence of NADH by coupled enzyme assay (reference value: 100 +/- 7 %); set-up: scale not given: the % may be the effect or the level left; settings: recombinant mouse MDR3 (P-gp) expressed in Pichia pastoris, read-out: Activity
# [13] = biological target: T1, ATP-dependent translocase ABCB1; assay: Ratio of inhibition of P-gp overexpressed in human DU145-TxR cells assessed as increase in intracellular compound accumulation after 2.5 hrs in presence of tariquidar by LC-MS/MS analysis to Inhibition of P-gp overexpressed in human DU145-TxR cells assessed as decrease in intracellular compound accumulation after 2.5 hrs in absence of tariquidar by LC-MS/MS analysis; format: cell-based
# Summary of the method: (§3)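 P-gp-overexpressing DU145TXR cells exposed to test compounds with or without tariquidar. Intracellular compound measured by LC–MS/MS, with daunorubicin as a transported-substrate control. Ratio is accumulation with tariquidar divided by accumulation without.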
# [14] = biological target: T3, P-glycoprotein (ABCB1, MDR1) ATPase (Homo sapiens, UniProt P08183); assay: Inhibition of verampil-stimulated ATPase hydrolysis in recombinant human MDR1 expressed in Pichia pastoris measured after 30 mins in presence of NADH by coupled enzyme assay (reference value: 100 +/- 6 %); set-up: scale not given: the % may be the effect or the level left; settings: recombinant human MDR1 (P-gp) expressed in Pichia pastoris
# [15] = biological target: T3, P-glycoprotein (ABCB1, MDR1) ATPase; assay: Effect on basal ATPase hydrolysis of recombinant human MDR1 expressed in Pichia pastoris measured after 30 mins in presence of NADH by coupled enzyme assay (reference value: 100 +/- 5 %); set-up: scale not given: the % may be the effect or the level left; settings: recombinant human MDR1 (P-gp) expressed in Pichia pastoris, read-out: Activity
# [16] = biological target: P-glycoprotein 1 Abcb1a (Mus musculus); assay: Inhibition of spin-labelled adenine nucleotide interaction with mouse MDR3 P-gp expressed in Escherichia coli BL21 (DE3) assessed as apparent dissociation constant by ESR analysis (reference value: 36.5 +/- 3.6 uM)
# [17] = tested on: P-glycoprotein 1 Abcb1a (Mus musculus); assay: Inhibition of 2',3'-(2,2,5,5,-tetramethyl-3-pyrroline-l-oxyl-3-carboxylic acid ester)ATP interaction with mouse MDR3 P-gp expressed in Escherichia coli BL21 (DE3) assessed as reduction in ATP binding from 2 to 1 of nucleotide to mol of protein by ESR analysis (reference value: 1.8 +/- 0.1)
# [18] = biological target: T2, P-glycoprotein (ABCB1, mouse MDR3) ATPase; assay: Effect on verampil-mediated ATPase hydrolysis of recombinant mouse MDR3 expressed in Pichia pastoris measured after 30 mins in presence of NADH by coupled enzyme assay (reference value: 100 +/- 8 %); set-up: scale not given: the % may be the effect or the level left; settings: recombinant mouse MDR3 (P-gp) expressed in Pichia pastoris, read-out: Activity
# [19] = biological target: T1, ATP-dependent translocase ABCB1; assay: Inhibition of P-gp overexpressed in human DU145-TxR cells assessed as increase in intracellular compound accumulation after 2.5 hrs in presence of tariquidar by LC-MS/MS analysis; format: cell-based; summary of the method: as §3
# [20] = biological target: T2, P-glycoprotein (ABCB1, mouse MDR3) ATPase; assay: Stimulation of basal ATPase hydrolysis in recombinant mouse MDR3 expressed in Pichia pastoris measured after 30 mins in presence of NADH by coupled enzyme assay (reference value: 100 +/- 7 %); set-up: scale not given: the % may be the effect or the level left; settings: recombinant mouse MDR3 (P-gp) expressed in Pichia pastoris, read-out: Activity
# [21] = biological target: T3, P-glycoprotein (ABCB1, MDR1) ATPase; assay: Basal ATPase hydrolysis in recombinant human MDR1 expressed in Pichia pastoris measured after 30 mins in presence of NADH by coupled enzyme assay (reference value: 100 +/- 5 %); set-up: scale not given: the % may be the effect or the level left; settings: recombinant human MDR1 (P-gp) expressed in Pichia pastoris
# [22] = biological target: T2, P-glycoprotein (ABCB1, mouse MDR3) ATPase; assay: Stimulation of verampil-mediated ATPase hydrolysis in recombinant mouse MDR3 expressed in Pichia pastoris measured after 30 mins in presence of NADH by coupled enzyme assay (reference value: 100 +/- 8 %); set-up: scale not given: the % may be the effect or the level left; settings: recombinant mouse MDR3 (P-gp) expressed in Pichia pastoris, read-out: Activity
# T2 sequence (P21447 whole entry): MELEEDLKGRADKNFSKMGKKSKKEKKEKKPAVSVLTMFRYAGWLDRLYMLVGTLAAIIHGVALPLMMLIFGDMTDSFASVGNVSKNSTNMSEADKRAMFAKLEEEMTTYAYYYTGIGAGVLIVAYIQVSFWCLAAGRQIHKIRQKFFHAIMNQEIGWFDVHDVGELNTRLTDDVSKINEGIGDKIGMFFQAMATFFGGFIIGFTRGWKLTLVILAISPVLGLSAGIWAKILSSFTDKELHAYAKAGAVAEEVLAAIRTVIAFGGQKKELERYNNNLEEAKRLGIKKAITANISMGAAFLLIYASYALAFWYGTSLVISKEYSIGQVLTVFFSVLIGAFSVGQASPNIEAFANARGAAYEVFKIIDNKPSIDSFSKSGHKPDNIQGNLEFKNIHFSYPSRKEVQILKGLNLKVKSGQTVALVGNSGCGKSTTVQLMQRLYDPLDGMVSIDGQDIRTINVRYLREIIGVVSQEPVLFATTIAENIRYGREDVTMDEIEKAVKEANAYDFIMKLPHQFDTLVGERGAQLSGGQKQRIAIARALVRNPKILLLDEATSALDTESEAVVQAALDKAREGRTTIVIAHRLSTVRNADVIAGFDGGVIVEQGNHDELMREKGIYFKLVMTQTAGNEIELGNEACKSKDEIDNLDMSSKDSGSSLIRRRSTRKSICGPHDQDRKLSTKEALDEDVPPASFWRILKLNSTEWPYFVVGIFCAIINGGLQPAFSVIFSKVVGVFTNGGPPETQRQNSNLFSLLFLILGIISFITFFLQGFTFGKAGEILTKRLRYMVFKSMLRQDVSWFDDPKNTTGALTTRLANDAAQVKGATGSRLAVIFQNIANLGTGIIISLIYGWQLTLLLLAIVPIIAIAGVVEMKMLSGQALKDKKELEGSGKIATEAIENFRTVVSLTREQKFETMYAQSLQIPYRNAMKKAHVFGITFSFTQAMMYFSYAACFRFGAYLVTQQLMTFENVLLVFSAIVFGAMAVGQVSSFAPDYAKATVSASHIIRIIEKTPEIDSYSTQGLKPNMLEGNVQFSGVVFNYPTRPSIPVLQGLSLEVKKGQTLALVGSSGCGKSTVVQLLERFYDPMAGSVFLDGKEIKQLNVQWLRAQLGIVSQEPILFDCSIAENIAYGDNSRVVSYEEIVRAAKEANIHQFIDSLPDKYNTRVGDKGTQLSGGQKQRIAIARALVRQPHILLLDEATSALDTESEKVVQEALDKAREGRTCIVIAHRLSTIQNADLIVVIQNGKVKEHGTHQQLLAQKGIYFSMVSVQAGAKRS
# T1 sequence (P08183 whole entry): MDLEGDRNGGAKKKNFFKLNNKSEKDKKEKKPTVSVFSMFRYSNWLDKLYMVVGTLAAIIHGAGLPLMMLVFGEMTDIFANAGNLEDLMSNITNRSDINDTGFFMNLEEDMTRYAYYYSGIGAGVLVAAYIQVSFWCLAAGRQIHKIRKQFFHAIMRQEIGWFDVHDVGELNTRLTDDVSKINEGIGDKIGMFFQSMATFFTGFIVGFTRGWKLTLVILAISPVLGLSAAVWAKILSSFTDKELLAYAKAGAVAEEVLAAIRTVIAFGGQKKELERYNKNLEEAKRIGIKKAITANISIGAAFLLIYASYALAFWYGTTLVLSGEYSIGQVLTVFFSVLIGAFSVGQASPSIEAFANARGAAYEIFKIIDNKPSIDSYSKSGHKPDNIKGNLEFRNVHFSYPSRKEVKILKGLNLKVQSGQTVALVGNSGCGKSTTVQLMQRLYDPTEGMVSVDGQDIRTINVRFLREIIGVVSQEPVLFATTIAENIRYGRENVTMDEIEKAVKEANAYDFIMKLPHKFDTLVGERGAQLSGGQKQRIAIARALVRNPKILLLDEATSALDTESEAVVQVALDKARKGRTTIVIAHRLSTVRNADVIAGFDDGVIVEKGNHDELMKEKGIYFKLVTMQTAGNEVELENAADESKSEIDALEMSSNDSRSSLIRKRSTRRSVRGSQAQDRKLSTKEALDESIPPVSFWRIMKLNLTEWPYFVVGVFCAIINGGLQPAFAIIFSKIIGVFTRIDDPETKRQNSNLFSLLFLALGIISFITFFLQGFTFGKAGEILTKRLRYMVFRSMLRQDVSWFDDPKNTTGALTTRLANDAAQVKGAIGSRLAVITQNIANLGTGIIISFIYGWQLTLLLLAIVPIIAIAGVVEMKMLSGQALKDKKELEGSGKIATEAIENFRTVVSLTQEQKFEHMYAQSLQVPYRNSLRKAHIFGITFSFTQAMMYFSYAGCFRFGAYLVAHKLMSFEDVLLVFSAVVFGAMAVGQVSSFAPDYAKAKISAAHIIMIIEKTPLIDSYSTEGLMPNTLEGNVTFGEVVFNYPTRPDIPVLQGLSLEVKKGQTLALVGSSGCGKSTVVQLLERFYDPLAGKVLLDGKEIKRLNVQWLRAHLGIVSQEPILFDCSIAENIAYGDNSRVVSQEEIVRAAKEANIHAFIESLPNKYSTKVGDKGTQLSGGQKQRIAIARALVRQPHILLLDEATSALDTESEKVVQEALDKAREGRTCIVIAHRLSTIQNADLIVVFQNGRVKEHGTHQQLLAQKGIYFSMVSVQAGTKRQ
# T3 sequence (P08183 whole entry): as above
Compound,inhibition (INH) [1],inhibition (INH) [10],Activity at 0.5 h [11] [%],Activity at 0.5 h [12] [%],Ratio [13],Activity at 0.5 h [14] [%],Activity at 0.5 h [15] [%],Kd [16] [µM],Activity [17],Activity at 0.5 h [18] [%],inhibition (INH) [19],fold change (FC) [2],fold change (FC) [3],fold change (FC) [4],fold change (FC) [5],fold change (FC) [6],fold change (FC) [7],fold change (FC) [8],fold change (FC) [9],other results
Cc1cc(C)c(-c2cc(NC(=O)CSCC(=O)NCc3ccc(F)cc3)n(-c3ccccc3)n2)cc1C,Active,Active,–,143,1.3,59,95,25.7,1.9,98,Active,11,5.6,4.6,1.4,16,0.5,0.3,0.2,–
Cc1cc(C)c(-c2cc(NC(=O)CSc3cccc(NC(=O)c4cncc(Br)c4)c3)n(-c3ccccc3)n2)cc1C,Active,Active,62,–,1.1,27,–,22.8,1.7,–,–,236,106,38,11,353,9.7,6.6,3.5,Activity at 0.5 h [20]: 150%; Activity at 0.5 h [21]: 72%
Cc1cc(C)c(-c2cc(NC(=O)CSCC(=O)Nc3ccc4ncsc4c3)n(-c3ccccc3)n2)cc1C,Active,Active,–,–,1.2,59,84,25.6,1.9,123,Active,731,372,12,3.7,2118,34,20,27,Activity at 0.5 h [20]: 355%
COc1cc(NC(=O)CSCC(=O)Nc2cc(-c3cc(C)c(C)cc3C)nn2-c2ccccc2)cc(OC)c1OC,Active,Active,–,–,1.9,61,89,20.1,1.2,–,Active,3312,1116,11,3.4,30286,102,92,300,Activity at 0.5 h [22]: 194%

# The remaining compounds from weak to strong by Kd [16], led by results:
inhibition (INH) [1],inhibition (INH) [10],Activity at 0.5 h [11] [%],Activity at 0.5 h [12] [%],Ratio [13],Activity at 0.5 h [14] [%],Activity at 0.5 h [15] [%],Kd [16] [µM],Activity [17],Activity at 0.5 h [18] [%],inhibition (INH) [19],Compound,fold change (FC) [2],fold change (FC) [3],fold change (FC) [4],fold change (FC) [5],fold change (FC) [6],fold change (FC) [7],fold change (FC) [8],fold change (FC) [9],other results
Active,Active,49,95,1,62,–,71,1.9,–,–,Cc1cc(C)c(-c2cc(NC(=O)CSc3n[nH]c(C4CC4)n3)n(-c3ccccc3)n2)cc1C,36,11,3,1,101,1,1,1,–
Active,Active,50,88,1,62,83,36.9,1.8,–,–,Cc1cc(C)c(-c2cc(NC(=O)CSCC(=O)N3c4ccccc4CCc4ccccc43)n(-c3ccccc3)n2)cc1C,353,41,13,3.8,530,3.7,10,5,–
Active,Active,68,101,1,66,87,24.1,1.8,–,–,Cc1cc(C)c(-c2cc(NC(=O)CSc3nnc4c(n3)[nH]c3ccccc34)n(-c3ccccc3)n2)cc1C,125,101,5,1.5,125,9.2,3.4,3.4,–
Active,Active,–,105,1.1,64,–,23.1,1.7,108,–,Cc1cc(C)c(-c2cc(NC(=O)CSCC(=O)c3ccc4c(c3)Cc3ccccc3-4)n(-c3ccccc3)n2)cc1C,34,14,8,2.4,37,1.3,1,0.4,Activity at 0.5 h [21]: 69%
